mABHD4 FP: ABHD4 (mouse) inhibition, primary FP screen | Q8VD66 | purified mABHD4, FP-Rh probe fluorescence polarization | 370,000 tested, 0.54% active | inhibition, % at 8.92 µM;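 active = inhibition exceeding the mean over every tested compound plus 3 SD, cut at about 30% in these data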
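Test system: mABHD4 protein | Buffer or medium: HEPES pH 7.0 buffer, 150 mM NaCl, 0.01% Pluronic F-127 | Probe or stimulus: FP-Rh fluorescent activity-based probe, added after compound pre-incubation | Timing: Pre-incubation 45 min, probe exposure 60 min, at 25 °C | Technique: Fluorescence polarization, excitation 525 nm, emission 598 nm, BODIPY TMR filters | Repeats: Single well per compound (singlicate)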
SIAE primary: human SIAE inhibition, primary screen; SIAE FP-Rh probe binding, fluorescence polarization; inhibition, % at 9.66 µM; 370,000 tested, 0.69% active; AID 1053197;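 active = inhibition above a cutoff: mean of compounds within the control limits plus 3 SD of those, cut at about 17% in these data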
Tn6 DDE FP: inhibitors of Tn6 peptide binding to human fibrin DD(E); inhibition, % at 8.3 µM; 370,000 tested, 0.21% active; AID 720509; Fibrin DD(E) TRITC-Tn6 fluorescence polarization displacement; P02675;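 active = inhibition above a per-campaign cutoff: mean of compounds within control limits plus 3 SD, cut at about 15% in these data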
Target sequence (P02675 whole entry, looked up): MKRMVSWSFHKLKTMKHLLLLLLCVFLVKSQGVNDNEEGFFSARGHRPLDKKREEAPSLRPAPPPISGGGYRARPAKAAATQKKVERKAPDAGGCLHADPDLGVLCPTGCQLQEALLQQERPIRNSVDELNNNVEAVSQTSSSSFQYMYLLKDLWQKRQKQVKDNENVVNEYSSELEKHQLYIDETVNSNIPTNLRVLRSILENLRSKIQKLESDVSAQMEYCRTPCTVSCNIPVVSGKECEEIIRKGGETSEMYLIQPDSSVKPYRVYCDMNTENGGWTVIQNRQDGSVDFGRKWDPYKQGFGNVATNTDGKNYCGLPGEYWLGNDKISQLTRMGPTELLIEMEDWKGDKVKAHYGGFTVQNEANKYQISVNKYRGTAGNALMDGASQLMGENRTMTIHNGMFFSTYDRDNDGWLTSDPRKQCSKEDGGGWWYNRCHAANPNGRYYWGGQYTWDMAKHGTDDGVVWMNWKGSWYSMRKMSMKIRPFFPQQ
HTRA1 inhibitor: blocks human HTRA1 serine peptidase. recombinant HTRA1, FP-rhodamine activity-based probe, fluorescence polarization. 340,000 tested, 0.5% active. inhibition, % at 5.96 µM; in the data active = inhibition above about 36%
TCR-CD3 inh: blocks the human TCR-CD3 interaction | TAMRA-labeled TCR probe fluorescence, biochemical | inhibition, % at 9.4 µM | 360,000 tested, 0.37% active; in the data active = inhibition above about 19%;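 also: recombinant mutant TCR 2C K166C tagged with TAMRA read by polarization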
Tn7 DDE FP: inhibitors of Tn7 peptide binding to human fibrin DD(E); P02675; FP displacement of FITC-Tn7 peptide from fibrin DD(E); 0% = median of compound wells per plate; inhibition, % at 8.3 µM; 370,000 tested, 0.13% active; AID 720508;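 active = inhibition above the mean of compounds falling within the control limits plus 3 SD of them, cut at about 14% in these data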
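Test system – human fibrin DD(E) · Times – 10 min preincubation, 3 h with tracer, room temperature · Detection – fluorescence polarization of the labelled Tn7 tracer · Measure – percent inhibition normalized to high-control wells · Benchmarks – high control wells with 10 µM unlabelled Aha-Tn7 peptide (full inhibition) · Repeats – singlicate testing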
Tn7 DDE conf: DD(E)-Tn7 binding inhibition, FP confirmation. shares compounds with Tn7 DDE FP. FP displacement of TRITC-Tn7 peptide from DD(E); 0% set at plate's compound-well median. inhibition, % at 8.3 µM. 460 tested, 5% active;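 active = inhibition above the campaign cutoff, the mean of compounds within control limits plus 3 SD, cut at about 14% in these data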;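 also: displacers lower polarization since freed probe rises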
DDE Tn7 FP ctr: counter-screen hit for Tn7 peptide-fibrin DD(E) binding disruption. inhibition, % at 8.3 µM. shares compounds with Tn7 DDE FP. 460 tested, 3% active. TRITC-Tn7 probe displacement, fluorescence polarization;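 active = inhibition above the cutoff, the mean of compounds lying between the control bounds plus 3 SD of those compounds, cut at about 17% in these data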
Hits are given with their value; n = inactive; x = not tested or not shown. Sampled rows, rich in hits. Any-hit rate of the full collection: about 1.8%.

SMILES | mABHD4 FP | SIAE primary | Tn6 DDE FP | HTRA1 inhibitor | TCR-CD3 inh | Tn7 DDE FP | Tn7 DDE conf | DDE Tn7 FP ctr
CCC[C@H]1[C@@H](OC(=O)NCc2cccc(Cl)c2)CC[C@@]23CCCN2C(=O)CCC[C@@H]13 | n | n | n | x | x | n | x | x
Cc1ccsc1C(=O)N1CC=C(c2ccccc2)CC1 | n | n | n | n | n | n | x | x
COc1cc(/C=N/Nc2nc3ccccc3s2)cc([N+](=O)[O-])c1O | n | n | n | n | n | n | x | x
COc1ccc(/C=N/NC(=O)c2cnccn2)cc1O | n | n | n | n | n | n | x | x
COc1ccc(S(=O)(=O)N2CCC(C(=O)N3CCCC3)CC2)cc1Cl | n | n | n | n | n | 15 | n | n
COC(=O)C1=C(C)N(Cc2ccc(C(F)(F)F)cc2)C(=NCc2ccccc2)NC1c1cccc(C(F)(F)F)c1 (stereo not drawn) | n | n | n | x | n | n | x | x
CCOCCCNC(=S)N1CCC(C(=O)c2ccc(C)cc2)CC1 | n | n | n | n | n | 14 | n | n
CCOc1cccc(C(=O)Nc2ccc(N(CC)CC)cc2)c1 | n | n | n | n | n | n | x | x
COc1ccc(Cn2nnnc2C(c2ccc3ncccc3c2)N2CCN(C3CCCCC3)CC2)cc1 (stereo not drawn) | n | n | n | n | n | 14 | n | n
CCC1(c2ccccc2)NC(=O)N(CC(=O)Nc2ccc(OC)nc2)C1=O (stereo not drawn) | n | n | n | n | n | 22 | n | n
CCC(C)(C)NC(=O)C(c1ccccn1)N(C(=O)c1csnn1)C1CCCCC1 (stereo not drawn) | n | n | n | n | n | 14 | n | n
CC(=O)Nc1ccccc1O | n | n | n | n | n | n | x | x
C#CCCC(=O)Nc1sc2c(c1-c1nc3ccccc3s1)CCN(C(C)C)C2 | n | n | n | x | x | 16 | 14 | n
O=C(C1CCN(S(=O)(=O)c2cccc([N+](=O)[O-])c2)CC1)N1CCOCC1 | n | n | n | n | n | 14 | n | n
CC(C)CNC(=O)OCc1cn(Cc2c(F)cccc2F)nn1 | n | n | n | x | x | n | x | x
COc1ccccc1NS(=O)(=O)c1cccc(NC(=O)NCCCl)c1 | n | n | n | n | n | n | x | x
CCc1ccccc1CNC(=O)C1CCC(CNS(=O)(=O)c2cccc3cccnc23)CC1 (stereo not drawn) | n | n | n | x | x | n | x | x
C=CCNS(=O)(=O)c1ccc(OCC(=O)OC)cc1 | n | n | n | n | n | 16 | n | n
O=S1(=O)c2c(cccc2N2CCSCC2)Oc2ccccc2CN1Cc1cn(Cc2ccccc2C(F)(F)F)nn1 | n | n | n | x | x | n | x | x
C=CCNC(=O)CN(CCc1ccccc1)S(=O)(=O)c1ccccc1 | n | n | n | n | n | 16 | n | n
CCNS(=O)(=O)c1ccc(CCC(=O)Nc2ccc3c(c2)OCCO3)cc1 | n | n | n | n | n | 15 | n | n
Cc1ccc(-n2c(SCC(=O)Nc3ccccc3-c3ccccc3)nnc2-c2ccco2)cc1 | n | n | n | x | x | n | x | x
O=C(Nc1cccnc1)c1ccc([N+](=O)[O-])cc1Cl | n | n | n | n | n | 16 | n | n
CC(C)(C)c1cc[n+](-c2[nH]c(=O)sc2/C=N/NC([S-])=Nc2ccccc2)cc1 | n | n | n | n | n | 20 | n | n
C=CCN1C(=O)C(Cc2ccccc2)S/C1=N/N=C/c1cccs1 (stereo not drawn) | n | n | n | n | n | 14 | n | n
SMILES | mABHD4 FP | SIAE primary | Tn6 DDE FP | HTRA1 inhibitor | TCR-CD3 inh | Tn7 DDE FP | Tn7 DDE conf | DDE Tn7 FP ctr
COc1ccccc1N1CCN(CC(=O)c2c[nH]c3ccccc23)CC1 | n | n | n | n | n | n | x | x
COC(=O)[C@H](CC(C)C)N1Cc2nnn(Cc3ccc(C)cc3)c2-c2cc(F)ccc2S1(=O)=O | n | n | n | x | x | n | x | x
O=C(CSc1nc(-c2ccccc2)cc(=O)[nH]1)Nc1ccc(F)c(F)c1 | n | n | n | n | n | 14 | n | n
CC(=O)Nc1ccc(NC(=O)c2c([N+](=O)[O-])cnn2C)cc1 | n | n | n | n | n | 15 | n | n
Cc1cc(C(F)F)n2ncc(C(=O)NCc3ccccc3C(F)(F)F)c2n1 | n | n | n | n | n | 14 | n | n
COC(=O)[C@]12C[C@H](CC(=O)NCc3cccs3)C(=O)N(Cc3cccc4ccccc34)C1=C[C@H](C1CCCC1)O[C@@H]2C | n | n | n | x | x | n | x | x
COC(=O)c1ccc2c(C)c(C3(O)CCCCC3)[nH]c2c1 | n | n | n | n | n | n | x | x
O=C(NCCCC1CCCC1)C1CCC(=O)N(Cc2ccc(Cl)cc2)C1 (stereo not drawn) | n | n | n | n | n | 14 | n | n
O=C(c1ccccc1)c1ccc(O)cc1O | n | n | n | n | n | 34 | n | n
O=C(c1cccc(F)c1)N1CCCC(c2nc(-c3cccs3)no2)C1 (stereo not drawn) | n | n | n | x | x | 15 | n | n
COc1ccc(NC(=O)c2ccc(S(=O)(=O)N(C)c3ccccc3)cc2)cc1S(=O)(=O)N1CCOCC1 | n | n | n | n | n | n | x | x
C[C@H]1COc2cc(Br)ccc2S(=O)(=O)N1Cc1cn(Cc2ccccc2)nn1 | n | n | n | x | x | n | x | x
C=CCOC(=O)N[C@H](c1ccc(-c2ccccc2)cc1)[C@H](C)/C=C/CC(=O)OC | n | n | n | x | x | n | x | x
CCOc1ccccc1NC(=O)c1cc2c(C)nn(-c3ccccc3)c2s1 | n | n | n | x | x | n | x | x
O=C(NCCc1ccccc1)OCc1cn(Cc2ccccc2C(F)(F)F)nn1 | n | n | n | x | x | n | x | x
C[C@H]1COc2cccc(F)c2S(=O)(=O)N1C | n | n | n | x | x | n | x | x
O=C1CCCc2cc3c(cc21)CC1(C3)Cc2cc3c(cc2C1)C(=O)CCC3 | n | n | n | n | n | 14 | n | n
CC(C)(C)NC(=O)NC(=O)COC(=O)c1ccc(OC(F)(F)F)cc1 | n | n | n | n | n | 14 | n | n
Cc1ccc(NC(=S)NNC(=O)CSc2nnc(SCc3cccc4ccccc34)s2)cc1 | n | n | n | x | x | n | x | x

Bioassay records: PubChem BioAssay, The Scripps Research Institute Molecular Screening Center
